GPR7 antag: human neuropeptides B/W receptor 1 antagonism | P48145 | 1.1% of 290,000 active | inhibition, % at 4.4 µM | GPR7-expressing cells, fluorescence antagonist assay | AID 1861; in the data active means inhibition above about 16%, passing the limit was not always enough;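 further: cells stimulated with the agonist NPW; 0% = agonist with vehicle and 100% = vehicle without agonist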
Target sequence (P48145 whole entry, looked up): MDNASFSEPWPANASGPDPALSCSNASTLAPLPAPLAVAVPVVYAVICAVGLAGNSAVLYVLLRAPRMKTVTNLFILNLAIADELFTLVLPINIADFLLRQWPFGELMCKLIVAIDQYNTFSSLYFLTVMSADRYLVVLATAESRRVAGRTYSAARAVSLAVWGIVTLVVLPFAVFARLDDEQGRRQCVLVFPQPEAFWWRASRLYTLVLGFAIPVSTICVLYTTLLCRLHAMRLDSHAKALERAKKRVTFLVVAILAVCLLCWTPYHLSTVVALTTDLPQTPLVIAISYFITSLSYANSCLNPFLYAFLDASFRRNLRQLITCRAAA
HCV NS3 hel inh: blocks Hepatitis C virus NS3 helicase unwinding; NS3 helicase DNA unwinding, Cy5 molecular beacon fluorescence; inhibition, % at 10.9 µM; 0.56% of 290,000 active;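 active means inhibition above the mean of all tested compounds plus 3 SD, set per campaign, cut at about 35% in these data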;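 further: 0% = DMSO wells and 100% = thioflavine S control wells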
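Material: hepatitis C virus NS3 helicase domain fragment enzyme; measured by: Cy5 fluorescence, 0 and 60 min reads; control set: DMSO and thioflavine S; incubation: 60 min unwinding reaction at 25 °C after ATP addition; read-out basis: % inhibition from 60/0 min fluorescence ratio, DMSO 0%, thioflavine S 100%; repeats: singlicate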
ZTA DNA inh: ZTA (EBV) inhibition in EBNA-1 counter-screen; ZTA-DNA binding, fluorescence polarization; 0.15% of 320,000 active; inhibition, % at 11 µM; in the data active means inhibition above about 33%
EBV gp42 inh: inhibitors of Epstein-Barr virus glycoprotein 42; Q1HVG2; Fluorescence polarization binding assay, mP read-out; inhibition, % (tested at 21.74 µM); 0.42% of 220,000 active; AID 1085; in the data active means inhibition above about 50%
Target sequence (Q1HVG2 whole entry, looked up): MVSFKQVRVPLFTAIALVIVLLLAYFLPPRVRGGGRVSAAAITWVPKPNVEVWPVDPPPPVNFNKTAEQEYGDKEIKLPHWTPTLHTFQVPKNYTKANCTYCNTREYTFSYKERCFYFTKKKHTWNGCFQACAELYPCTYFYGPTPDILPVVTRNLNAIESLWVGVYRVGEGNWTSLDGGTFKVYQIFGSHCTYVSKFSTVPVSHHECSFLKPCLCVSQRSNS
core dimer inh: blocks dimerization of HCV core protein; inhibition, % at 5 µM; 0.33% of 300,000 active; TR-FRET GST/Flag-core106 dimerization, 1536-well; AID 1899;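 active means inhibition above the mean of all tested compounds plus 3 SD, set per screening campaign, cut at about 45% in these data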
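Material: Tagged HCV core106 pair (GST and Flag) | Amount: GST-core106 13.5 nM, Flag-core106 17 nM | Medium: KF-containing HEPES buffer, pH 7.45, DTT, CHAPS, BSA | Reagent: Eu donor and XL665 acceptor anti-tag antibodies | Schedule: 4 h at 22.5 °C | Technique: Time-resolved FRET, ex 340 nm, em 617 and 671 nm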
EBNA-1 inh: blocks EBNA-1 binding to DNA; EBNA-1 DNA binding, fluorescence polarization; inhibition, % at 14.8 µM; 0.34% of 300,000 active; in the data active means inhibition above about 28%
GPR7 antag cf: human GPR7 antagonism, confirmation assay; 52% of 2,400 active; AID 1952; GPR7-expressing cells, calcium fluorescence antagonist mode; inhibition, % at 4.4 µM; shares compounds with GPR7 antag; in the data active means inhibition above about 24%;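 further: stimulated with the GPR7 agonist NPW; 0% = agonist plus vehicle and 100% = vehicle alone without agonist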
MCHR1 antagonist: counter-screen for GPR7 antagonists: antagonists of human MCHR1. shares compounds with GPR7 antag. MCHR1-expressing cells, fluorescence antagonist assay. inhibition, % at 4.4 µM. 62% of 2,400 active. AID 2148; in the data active means inhibition above about 22%;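 further: 0% = vehicle with agonist and 100% = vehicle without agonist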
Starred values were filed as active, the others as inactive; . = no result given. The list is not random: actives were taken first. Their share in the collection is about 2.3%.

SMILES | GPR7 antag | HCV NS3 hel inh | ZTA DNA inh | EBV gp42 inh | core dimer inh | EBNA-1 inh | GPR7 antag cf | MCHR1 antagonist
CCCCCCCCCn1c2c(c(=N)c3c1CCC3)CCC2 | 78.2* | -45.5 | 14.0 | -5.2 | 12.4 | 3.6 | 78.2* | 73.2*
CCCN(Cc1nnc(-c2ccccc2Cl)o1)C(=O)c1cccc(S(=O)(=O)N2CCOCC2)c1 | 1.5 | -2.2 | -7.6 | . | -6.2 | 5.0 | . | .
O=C(OCCN1CCCCC1)c1c[nH]c2ccccc12 | . | . | 0.8 | . | -5.0 | 2.9 | . | .
COc1ccc(N2CCN(c3oc(Cc4ccccc4)nc3C#N)CC2)cc1 | -4.6 | -14.6 | -1.7 | -2.0 | 3.6 | -11.2 | . | .
C=CCC1(CC=C)CCCN1C(=O)c1cc(COc2cccc(OC)c2)on1 | -9.3 | -18.6 | -6.0 | . | 3.7 | -0.1 | . | .
O=C(Nc1ccccc1)Nc1ccccc1Br | -1.4 | 6.7 | -3.5 | -4.6 | -1.2 | 2.0 | . | .
CCOc1ccccc1CN1CCNC(=O)C1CC(=O)N(C)CCc1cnn(C)c1 (centres undefined) | -3.1 | 1.8 | 13.0 | . | -5.8 | 15.4 | . | .
COc1ccc(CCNC(=O)C2CCN(C(=O)c3ccc(OC)c(OC)c3)CC2)cc1 | -6.1 | -7.2 | 0.8 | . | 5.9 | -10.8 | . | .
COc1ccc(S(=O)(=O)N2CCCCCC2)cc1C(=O)N(C)CC(=O)Nc1cc(C)ccc1C | 29.9* | 4.1 | . | . | . | . | 18.9 | 20.2
Cc1ccccc1OCCn1c(=O)sc2ccccc21 | 21.0* | -7.0 | 6.0 | -0.2 | 10.2 | -8.4 | 13.5 | 36.6*
C/C(=N\NC(=O)CNC(=O)c1ccco1)c1ccc(Br)cc1 | 24.1* | 11.0 | 1.2 | . | -29.0 | -9.0 | 18.0 | 10.1
CCN(CC)S(=O)(=O)c1ccc(NC(=O)c2ccc(N(C)S(C)(=O)=O)cc2)cc1 | 32.3* | 0.6 | 5.4 | -3.1 | 0.8 | 0.8 | 43.9* | 58.0*
COc1ccccc1N(C(=O)CNC(=O)c1ccco1)C(C(=O)NC1CCCC1)c1ccco1 (centres undefined) | 24.4* | 4.4 | 4.4 | . | -5.8 | -11.4 | 14.0 | 8.3
COC(=O)N/N=C(\C)c1cccs1 | -10.6 | 1.0 | 7.8 | -12.8 | 2.1 | 6.8 | . | .
CN(C)CCCNC(=O)/C(=C\c1ccc(-c2ccc(Br)cc2)o1)NC(=O)c1ccccc1 | 11.9 | -74.8 | -4.0 | -4.3 | -25.5 | -18.5 | . | .
O=C(c1ccco1)N1CCN(S(=O)(=O)c2ccc(Br)s2)CC1 | 46.8* | 9.7 | -4.7 | -19.0 | -3.8 | 10.9 | 8.8 | -1.1
C=CCNCCCOc1ccc(Cl)cc1C(C)(C)C | 25.5* | -51.3 | -3.9 | -18.4 | -7.8 | 3.8 | 25.2* | 36.7*
COc1ccc(N(C)S(=O)(=O)c2cccc(C(=O)NCC3CCCCC3)c2)cc1 | 25.9* | 7.1 | . | -3.5 | . | . | 37.6* | 37.5*
O=C(NCc1ccc2c(c1)OCO2)C(=O)NCC1OCCN1S(=O)(=O)c1ccc(Br)cc1 (centres undefined) | 28.7* | 5.8 | 19.3 | . | 2.8 | 3.6 | 22.0 | 39.9*
COc1ccc(-c2csc(NC(=O)c3ccccc3NS(=O)(=O)c3ccc(F)c(F)c3)n2)cc1 | 69.0* | 5.1 | 12.0 | -2.6 | 22.4 | 10.3 | 52.3* | 59.0*
CCOc1ccc(S(=O)(=O)Nc2nc3ccccc3nc2-n2ccc(=NC(=O)c3ccccc3C)cc2)cc1 | 22.9* | -71.8 | 4.4 | 23.4 | 26.6 | 3.6 | -7.7 | -1.5
CCCCC(c1nnnn1C1CCCC1)N1CCN(C2CCCC2)CC1 (centres undefined) | 22.6 | 7.2 | -1.1 | -20.2 | -2.3 | 0.0 | . | .
CCOc1ccc(-n2c(-c3ccccc3)c[n+]3c2CCCCC3)cc1 | 28.6* | 4.2 | -7.0 | -6.7 | -10.3 | -11.2 | 47.4* | 44.8*
COc1cc(-c2cc(C(=O)Nc3ccccc3N3CCOCC3)c3ccccc3n2)cc(OC)c1OC | -9.5 | -6.5 | -24.8 | -4.9 | 4.6 | -6.2 | . | .
O/N=C(\c1ccccn1)C1CC1c1ccccc1 (centres undefined) | -10.4 | 1.3 | -1.9 | 6.2 | -1.6 | -12.1 | . | .
SMILES | GPR7 antag | HCV NS3 hel inh | ZTA DNA inh | EBV gp42 inh | core dimer inh | EBNA-1 inh | GPR7 antag cf | MCHR1 antagonist
CCCCCNCC(=O)Nc1cccc(C(=O)Nc2cccc(C(F)(F)F)c2)c1 | 25.0* | -45.4 | 10.3 | -10.2 | 1.4 | 1.8 | 50.2* | 81.2*
N#Cc1c(-c2ccc(Cl)cc2)cc(-c2cccs2)nc1SCC(=O)O | -2.8 | 5.4 | 13.1 | . | -20.4 | 7.2 | . | .
COc1ccc(CN(C)CC(O)COc2ccc(-c3ccccc3)cc2)cc1OC (centres undefined) | 5.5 | -65.0 | -3.0 | . | 4.5 | 19.8 | . | .
Cn1cc(CN2CCCC(C(=O)Nc3ccc(-c4cccc(F)c4)cc3)C2)cn1 (centres undefined) | 39.1* | -101.6 | 16.5 | . | -4.1 | -25.9 | 42.0* | 64.5*
CC(C)NC(=O)COC(=O)c1ccc(Oc2ccccc2)cc1 | 28.4* | -2.1 | 8.7 | -16.8 | -0.8 | -0.8 | 5.6 | 34.9*
C=CCNc1oc(COc2ccc(C)cc2)nc1C#N | 24.2* | 0.9 | 7.0 | -6.3 | -4.0 | 20.3 | 6.6 | 16.7
O=P1(c2ccccc2)C=Cn2c1cc1c2CCCC1 (centres undefined) | 21.3* | 1.2 | 10.9 | -16.9 | 2.3 | -12.4 | 7.0 | 10.3
O=[N+]([O-])c1cccc(OCCN2CCC(Cc3ccccc3)CC2)c1 | 14.4 | -51.1 | . | . | . | . | . | .
CC(=O)Nc1ccc(S(=O)(=O)N(CCCN2CCOCC2)Cc2cccs2)cc1 | 24.9* | 5.0 | 7.2 | -1.9 | 0.1 | 0.3 | 0.9 | 15.9
COc1ccc(Nc2sc(C(=O)Nc3cccc(Cl)c3)c(N)c2C(=O)Nc2ccccc2OC)cc1 | 50.3* | 16.6 | 18.6 | -7.5 | 35.6 | 3.8 | 77.4* | 86.0*
COc1ccccc1NS(=O)(=O)c1ccc2oc(SC(C)C(=O)N3CCNC3=O)nc2c1 (centres undefined) | . | . | 0.7 | . | . | . | . | .
CCn1ccnc1[C@@H]1C[C@H]2CN(Cc3ccccc3OC)C(=O)[C@]23CCCN13 | -5.8 | 5.0 | 4.6 | -4.5 | -1.4 | -6.7 | . | .
C/C=C/c1c(F)c(F)c(Oc2ccc(C(=O)O)cc2)c(F)c1F | 7.1 | 9.1 | 13.4 | -9.0 | 4.6 | -3.6 | . | .
O=C(OCn1nnc2ccccc2c1=O)c1ccc(N2CCOCC2)c([N+](=O)[O-])c1 | -12.5 | -1.6 | 2.3 | 4.6 | -6.1 | 0.6 | . | .
Cc1ccc(OCCOCCN2CCN(C)CC2)c(C(C)(C)C)c1 | -6.3 | -24.5 | 2.6 | . | -1.2 | -3.1 | . | .
Cc1ccc(S(=O)(=O)c2cc3ccccc3oc2=O)cc1 | 2.7 | -6.4 | -2.6 | 5.8 | 1.8 | -4.3 | . | .
COc1ccc(C(=O)OCC(=O)Nc2nnc(-c3ccccc3)o2)cc1 | 32.4* | 20.9 | -12.7 | . | 12.8 | 1.0 | -2.7 | -11.8
O=[N+]([O-])c1cccc(C2CC(c3ccccc3)=NN2c2ccccc2)c1 (centres undefined) | -8.4 | -13.6 | -11.9 | . | -1.0 | -1.4 | . | .
Cc1occc1C(=O)NNC(=O)COc1ccc(Br)cc1Br | -3.1 | 5.1 | -15.0 | -10.7 | -6.9 | 7.0 | . | .
O=C(Nc1cccc(-c2nnc(-c3ccco3)o2)c1)c1ccccc1 | -4.4 | -12.9 | 24.5 | -13.1 | 8.8 | 2.9 | . | .
